The text below walks through data of the RNAGym collection of RNA variant scans (doi:10.1126/science.aae0568).

First the molecules themselves.
B1: tRNA (parent)
chain: GUUCCGUUGGCGUAAUGGUAACGCGUCUCCCUCCUAAGGAGAAGACUGCGGGUUCGAGUCCCGUACGGAACG

Fewer inactive variants are shown than the library holds.

In the data set the parent is B1. Kind of data set: yeast fitness relative to wild type (ratio to wild type); higher = fitter; tRNA-Arg(CCU), competitive growth, 37 C, YPD. Summed up:
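Amplicons of the tRNA-Arg(CCU) gene were sequenced, 100-nucleotide paired-end, from the start population and from each end population of a pooled yeast competition. The competition, in six parallel replicates, lasted 24 hours in YPD at 37°C. Fitness relative to wild type was calculated from changes in genotype frequencies. Genotypes had to have ≥ 100 starting reads, and estimates < 0.5 were set to 0.5.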
For GUUCCGUUGACGUAAUGGCAACGCGUCUCCCUCCUAAGGAGAAGACUAGGGGUUCGAGUCCCGUACGGAACG [G10A U19C G48A C49G], the yeast fitness was 0.56.

In the case of GUUCCGUUGACGUAAUGGAAACGCGUCUCCCUCCUAAGGCGCAGACUGCGGGUUCGAGUCCCGUACGCAACG [G10A U19A A40C A42C G68C], the yeast fitness stood at 0.582.

On to GUUCCGUUGCCGUAAUGGUAACGCGUCUCCCUCCUCAGGAGAAGACUGCGGGUUCGAGUCCCGUACGGAACG [G10C A36C], for which the yeast fitness stood at 0.712.

As to GUUCCGUUGACGUAAUGGUAACGCGCCUCCCUCCUAAGGAGAAGACUGCGGGUUCAAGUCCCGUACGGAACG [G10A U26C G56A], the yeast fitness worked out at 0.542.

On to GUUCCGUUGACGUAAUGGUAACGCGUCUCCCUCCUAAGGAGAAGACUGCGGGCUCGAGUCCCGUACGGAACG [G10A U53C], for which the yeast fitness worked out at 0.608.

In the case of GUUCCGUUGACGUAAUGGUAACGCGUCACCCUCCUAAGGAGUAGACUGCGGGUUCGAGUCCCGUACGGAACG [G10A U28A A42U], the yeast fitness was not above 0.5.

For the variant GUUCCGUUGCCGUCAUGGUAACGCGUCUCCCUCCUAAGGAGAAGACUGCGGGUUCGAGUCACGUACAGCACG [G10C A14C C61A G67A A69C], the yeast fitness is not above 0.5.

As for GUUCCGUUGCCGUAAUGGUAGCGCGUCUCCCUCCUAAGGAGAAGACUGCGGGUUCUAGUCCCGUAAGGAACG [G10C A21G G56U C66A], the yeast fitness stood at 0.727.

In the case of GUUCCGUUGCCGUAAUGGUAACGCGUCUCCCUCCUGAGGAGAAGACUGUGGGUUCGAGUCCCGUACGGAACG [G10C A36G C49U], the yeast fitness was 0.551.

On to GUUCCGUUGACGUAAUGGUAACGCGUCUCCCCCCUAAGGAGAAGACUGCGGGUUCGGGUCCCGUACGGAACG [G10A U32C A57G], for which the yeast fitness was not above 0.5.

For GUUCCGUUGCCGUCAUGGUAACGCGUCUCCCUCCUAAGGAGAAGACUGCGGGUUCGAAUCCCGUACGGAACG [G10C A14C G58A], the yeast fitness is not above 0.5.

GUUCCGUUGCCGUAAUGGUAACGCGUCUCCCUCCUUAGGAGAAGACUGCGGGUUCGAGUCCCGUACGGUACG [G10C A36U A69U]: the yeast fitness was not above 0.5.

For GUUCCGUUGCCGUAGUGAUAACGCGUCUCCCUCCAAAGGAGAAAACUGCGGGUUCGAGUCCCGUACGGAACG [G10C A15G G18A U35A G44A], the yeast fitness is not above 0.5.

On to GUUCCGUUGACGUAAUGGUAACGCGUCUCCCUCCAAAGGAGAAGACUGCGGGUUCGAGUCCCCUACGGAACG [G10A U35A G63C], for which the yeast fitness is not above 0.5.

As for GUUCCGUUGACGUAAUGGUAACGCGCCUGCUUCCUAAGGAGAAGACUGCGGGUUCGAGUCCCGUACGGAACG [G10A U26C C29G C31U], the yeast fitness is not above 0.5.

For GUUCCGUUGCCGUAAUGGUGACGCGUCUCCCUCCUAAGGAGAGGAUUGCGGGUUCGAGUCCCGUACGGAACG [G10C A20G A43G C46U], the yeast fitness was not above 0.5.

For GUUCCGUUGCCGUCAUGGUAACGCGUCUCCCUCCUAAGGAGAAGACUGCGGGUUCGAGUCUCGUACGGAACG [G10C A14C C61U], the yeast fitness was not above 0.5.

Consider GUUCCGUUGCCGUAAUGGUAGCGCGUCUCCCUCCUAAGGAGAAGACUGCGGGUUGGGGUACCGUACGGAACG [G10C A21G C55G A57G C60A], for which the yeast fitness is not above 0.5.

With GUUCCGUUGACGUAAUGGUAACGCGUCUCCCUCCGAAGGAGAGGAUUGCGGGUUCGAGUCCCGUACGGAACG [G10A U35G A43G C46U], the yeast fitness was 0.587.

As for GUUCCGUUGCCGUCAUGGUAACGCGUAUGCCUCCUAAGGAGAAGACUGCGGGUUCGCGUCCCGUUCGGAACG [G10C A14C C27A C29G A57C A65U], the yeast fitness was not above 0.5.

For GUUCCGUUGACGUAAUGGAAACGCGUCUCCCUCCUAAGGAGAAGAAUGCGGGUUCGAGUCCCGUACGGAACG [G10A U19A C46A], the yeast fitness worked out at 0.542.

On to GUUCCGUUGACGUAAAGGUAACGCGUCCCCCUCCUAAGGAGCAGACUGCGGGUUCGAGUCCCGUAUGGAACG [G10A U16A U28C A42C C66U], for which the yeast fitness was not above 0.5.

For GUUCCGUUGACGUAAUGGUAACGCGUCUCCCACCUAAGGAGAAGACUGUGGGUUCGAGUCCCGUACGGAACG [G10A U32A C49U], the yeast fitness is 0.577.

For GUUCCGUUGCCGUGAUGGUAACGCGUCUCCCUCCUAAGGAGAAGACUGCGGGUUCGAGUCCCGUACGGAACG [G10C A14G], the yeast fitness is 0.569.

With GUUCCGUUGCCGUUAUGGUAACGCGUCUCCCUCCUAAGGAGAAGACUGCGGGUUCGAGUCCCGUACGGAACG [G10C A14U], the yeast fitness was 0.546.

Regarding GUUCCGUUGCCGUAAUGGUUACGCGUCUCCCUCCUAAGGAGGAGACUGCGGGUUCGAGUGCCGUACGGAACG [G10C A20U A42G C60G], the yeast fitness was not above 0.5.

Consider GUUCCGUUGCCGUUAUGGAAAUGCGUCUCCCUCCUAAGGAGAAGACUGCGGGUUCGAGUCCAGUACGGAACG [G10C A14U U19A C22U C62A], for which the yeast fitness was not above 0.5.

Regarding GUUCCGUUGCCGUAAUGGUUACGCGUUUUCCUCCUAAGGUGAAGACUGCGGGUUCGAGUCCCGUAUGGAACG [G10C A20U C27U C29U A40U C66U], the yeast fitness is not above 0.5.

As to GUUCCGUUGCCGUAAUGGUAACGCGUCUCCCUCCUAAGGAGAAGACUGCGGGUUCGAGUCCCGUACGGAACG [G10C], the yeast fitness is 0.661.

As for GUUCCGUUGACGUAAUGGUAACGCGUCUCCCUCCUAAGGAGAAGACUGCGGGUGCGAGUCCCGUACGGAACG [G10A U54G], the yeast fitness is not above 0.5.

GUUCCGUUGACGUAAUGGUAACGCGACUCCCUCCUAAGGAGAAGACUGCGGGUUCGAGUCCCGUAUGGAACG [G10A U26A C66U]: the yeast fitness turned out to be 0.537.

On to GUUCCGUUGCCGUAAUGGUAACGCGUCUCCCUCCUGAGGAAAAGACUGCGGGUUCGAGUCCCGUACGGAACG [G10C A36G G41A], for which the yeast fitness is not above 0.5.

Take GUUCCGUUGCCGUAAUGGUAACGCGUCUCCCUCCUCAGGAGAAGACUACGGGUUCGAGUCCUGUACGGAACG [G10C A36C G48A C62U]: the yeast fitness was determined as 0.555.

As to GUUCCGUUGCCGUCAUGGUAUCGCGUCUCCUUCCUAAGGAGAAGACUGCGGGUUCGAGUCCCGUACGGAACG [G10C A14C A21U C31U], the yeast fitness was 0.773.

For the variant GUUCCGUUGCCGUCAUGGUAACGCGUCUCCCUCCUAAGGAGAAGACUGCGGGUUCGAGUACCGUACGGAACG [G10C A14C C60A], the yeast fitness is not above 0.5.

GUUCCGUUGACGUAAUGGUAACGCGUCUCCCUCCUAAGGAGAAGACGGCGGGUUCGAGUCCCGUCCGGAACG [G10A U47G A65C]: the yeast fitness is not above 0.5.

With GUUCCGUUGCCGUCAUGGUAACUCGUCUCCAUGCUAAGGAGAAGACUGCGGGUUCGAGUCCCGUACGGAACG [G10C A14C G23U C31A C33G], the yeast fitness stood at 0.512.

In the case of GUUCCGUUGCCGUAAUGGUAGCGCGUCUACCUCCUAAGGAGAUGACUGCGGGUUAGAGUCCCGUACGGAACG [G10C A21G C29A A43U C55A], the yeast fitness was 0.651.
